Only some compounds are listed: those with a hit (about 8.8% of all), similar ones and a draw of the others.
SF-1 act: SF-1 (human) activation; hit rate 1.9% among 65,000; CHO-K1 Gal4-SF-1 LBD luciferase reporter; % increase over DMSO SF-1-specific signal; activation, % at 10 µM; AID 522; Q13285;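 active = activation above the mean activation of all tested compounds plus 3 SD, cut at about 50% in these data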
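Assay system: CHO-K1 cells co-transfected with Gal4 DBD–human SF-1 LBD, 5xGal4 luciferase reporter / Input: 4,000 cells per well / Incubation: 20 h compound exposure at 37 °C after 1 h cell settling / Detection: SteadyLite luciferase luminescence / Control set: DMSO negative control and −SF1 background wells / Replication: one test per compound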
RORA act: activates the human nuclear receptor RORA; AID 560; CHO-K1 Gal4-RORA LBD luciferase reporter, luminescence; percent increase over mock-subtracted basal signal; hit rate 1.5% among 65,000; activation, % at 10 µM;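 active = activation above the mean of all tested compounds plus 3 SD, cut at about 49% in these data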
Target sequence (P35398 whole entry, looked up, the tested form may be a part): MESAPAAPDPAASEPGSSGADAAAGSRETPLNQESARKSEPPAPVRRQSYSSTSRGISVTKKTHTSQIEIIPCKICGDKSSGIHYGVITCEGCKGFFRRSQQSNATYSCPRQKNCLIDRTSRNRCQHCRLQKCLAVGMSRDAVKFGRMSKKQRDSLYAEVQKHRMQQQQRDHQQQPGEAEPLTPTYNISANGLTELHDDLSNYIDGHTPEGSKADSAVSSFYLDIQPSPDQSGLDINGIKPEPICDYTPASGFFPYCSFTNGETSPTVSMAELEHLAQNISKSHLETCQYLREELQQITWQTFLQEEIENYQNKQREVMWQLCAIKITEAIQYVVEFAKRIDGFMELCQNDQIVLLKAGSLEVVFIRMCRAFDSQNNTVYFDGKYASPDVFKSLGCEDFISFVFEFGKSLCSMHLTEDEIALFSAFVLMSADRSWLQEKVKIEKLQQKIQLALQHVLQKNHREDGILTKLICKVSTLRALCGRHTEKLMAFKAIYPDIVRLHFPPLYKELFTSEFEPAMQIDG
M1 agonist: activates the M1 muscarinic receptor; CHO-M1 cells, Fluo-4 calcium fluorescence, agonist mode; active compounds read high; B-score at 10 µM; hit rate 3% among 64,000;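 active = fluorescence rise, raw or as B-score row- and column-corrected plate score, outside the 99.7% band of its plate's samples, either direction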
S1P3 ag: S1P3 (human) receptor agonism. activation, % at 4.5 µM. hit rate 0.1% among 60,000. Q99500. S1P3 NFAT-BLA reporter cells, FRET ratio; relative to 1 µM S1P, basal subtracted;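 active = activation above the screen-wide mean plus 3 SD, cut at about 4.5% in these data, passing the limit was not always enough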
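material = human S1P3 NFAT-BLA reporter CHO cells | schedule = 4 h compound at 37 °C, 2 h substrate at RT | measured by = fluorescent BLA substrate, ex 405 nm, em 460/535 nm ratio | controls = 1 µM S1P reference | replication = primary once, confirmation triplicate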
S1P1 ag-PAM: agonists and agonism potentiators of human S1P1 receptor; P21453; S1P1 CRE-bla cells, forskolin, beta-lactamase FRET, potentiator mode; S1P1 agonist co-added at EC20, 2 nM; 100% = saturating reference agonist, 0% = basal; activation, % at 9.5 µM; hit rate 0.57% among 56,000; AID 449;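 active = activation above a cutoff set at the mean activation of all tested compounds plus 3 SD, cut at about 54% in these data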;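 note: forskolin at 4 µM as EC80 and the EC20 agonist is SEW2871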
M1 antag: M1 muscarinic receptor (rat) antagonism. hit rate 3.4% among 64,000. B-score at 10 µM. AID 628. CHO-M1 cells, Fluo-4 calcium, ACh EC80 antagonist mode; active compounds read low;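 active = calcium fluorescence response, raw or row-and-column corrected B-score, differing from the plate sample mean either way at a set confidence level, mostly lower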
M1 antag confirm: M1 muscarinic receptor (rat) antagonism, confirmed; shares compounds with M1 antag; CHO-M1 cells, Fluo-4 calcium, ACh EC80 antagonism; active compounds read low; hit rate 43% among 1,700; AID 677; calcium response (max-min fluorescence) at 10 µM;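 active = calcium response below the same-plate mean of wells given acetylcholine alone at its 80%-effect dose, minus 3 SD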
mGluR4 antag: mGluR4 (human) activity, M1 antagonist secondary assay | shares compounds with M1 antag | CHO-mGluR4 calcium flux, Fluo-4 fluorescence, glutamate EC80; active compounds read low | fluorescence response (max-min) at 10 µM | hit rate 0.9% among 1,700;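 active = fluorescence response below the plate's average for near-maximal glutamate wells, less 3 SD of those wells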;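 note: raw unnormalized fluorescence span taken in the window right after glutamate addition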
Each line names hits and unclear results; the compound was inactive in the other large screens (follow-up assays come after a bar, where shown).

COC(=O)c1ccc(C(C(=O)NCc2ccccc2)N(Cc2ccco2)C(=O)c2cnccn2)cc1 (stereo not given)	none
Cc1ccc(Nc2nnc(SCC(=O)NCc3ccco3)s2)cc1	none
COc1ccc(-c2nnc(SCc3nnc(-c4ccccc4)o3)n2-c2ccccc2)cc1	none
CCOc1nc(SCCOc2ccccc2)nc(N(C)C)n1	none
CCCCn1c(=O)n(Cc2cccc(F)c2)c(=O)c2c1ncn2Cc1ccco1	M1 antag -1.49 | M1 antag confirm inactive | mGluR4 antag inactive
O=C(NC1CCN(Cc2ccccc2)CC1)C1CCN(c2nnc(-n3cccc3)s2)CC1	M1 antag -1.3 | M1 antag confirm 278 | mGluR4 antag inactive
CC(=O)Oc1cccc(/C=c2\sc3nc(-c4ccco4)nn3c2=O)c1	none
O=C(NCc1ccc2c(c1)OCO2)c1ccc(C2SCC(=O)N2Cc2ccco2)cc1 (stereo not given)	none
CCOC(=O)CC(=O)Nc1ccc(C(=O)OCC)cc1	none
Cc1cccn2c(=O)c3cc(C(=O)NCc4ccccc4)c(=N)n(CCCN4CCOCC4)c3nc12	M1 antag -3.3 | M1 antag confirm 337 | mGluR4 antag inactive
CN1CCC(N(C)CC(=O)Nc2cccc(Oc3ccccc3)c2)CC1	M1 antag -2.8 | M1 antag confirm 454 | mGluR4 antag inactive
O=C1CC(N2CCN(Cc3ccc4c(c3)OCO4)CC2)C(=O)N1CCc1ccccc1 (stereo not given)	M1 antag -1.2 | M1 antag confirm inactive | mGluR4 antag inactive
CCN1C(=O)c2ccccc2S(=O)c2ccc(C(=O)N3CCN(C(=O)c4ccco4)CC3)cc21 (stereo not given)	M1 antag -1.34 | M1 antag confirm inactive | mGluR4 antag inactive
c1ccc(N2CCN(c3ncnc4scc(-c5cccs5)c34)CC2)cc1	none (no result: S1P1 ag-PAM)
CCOc1cccc(OCCOCCN(C)Cc2ccccc2)c1	none
O=C(CSc1ncnc2c1oc1ccccc12)N1CCN(c2ccccc2)CC1	none
Cc1ccc(NC(=O)c2c(-c3c(F)cccc3Cl)noc2C)cc1F	M1 antag -14 | M1 antag confirm inactive | mGluR4 antag inactive
C=CCn1c(SCc2nc3ccccc3[nH]2)nnc1-c1ccncc1	M1 antag -16 | M1 antag confirm inactive | mGluR4 antag inactive
CCN(CC)CCOC(=O)C12CC3CC(CC(C3)C1)C2	M1 antag -16.1 | M1 antag confirm 173 | mGluR4 antag inactive
CCc1nnc(NC(=O)CSc2nc3c(c(=O)n2CC)SC(C)C3)s1 (stereo not given)	none
O=C(Cn1ccc2ccccc2c1=O)N1CCN(Cc2ccc3c(c2)OCO3)CC1	M1 antag -2.81 | M1 antag confirm inactive | mGluR4 antag inactive
Cc1ccc(NC(=O)c2cnc3scc(C)n3c2=O)c(C)c1	none
O=S1(=O)N=C(N2CCCc3ccccc32)c2ccccc21	none
Cc1cccc(N2CCN(C(=O)Cc3c(C(=O)O)[nH]c4ccc(Cl)cc34)CC2)c1C	none
COc1ccccc1NCCC(=O)OCC(=O)Nc1ccc(Cl)cn1	none
CN1CCN(CCCC(=O)c2ccc(F)cc2)CC1	none
COc1ccc(CN2CCN(S(=O)(=O)c3ccc(NC(C)=O)cc3)CC2)cc1OC	M1 antag -2.7 | M1 antag confirm inactive | mGluR4 antag inactive
CN1C(=O)c2c(sc3c2CCCC3)NC1c1ccccc1O (stereo not given)	M1 antag -2.7 | M1 antag confirm inactive | mGluR4 antag inactive
Cc1c(N=C/C=C/c2ccccc2)c(=O)n(-c2ccccc2)n1C	M1 antag -11 | M1 antag confirm 24 | mGluR4 antag inactive
CCSc1ccccc1C(=O)Nc1cc(C)on1	M1 antag -3.8 (no result: S1P1 ag-PAM) | M1 antag confirm inactive | mGluR4 antag inactive
CCc1ccccc1N(CC(=O)N1CCN(c2ccccc2)CC1)S(C)(=O)=O	none
Cc1cccn2c(=O)c3cc(C(=O)NCCCN4CCCC4=O)n(C)c3nc12	M1 antag -3.1 | M1 antag confirm 615 | mGluR4 antag inactive
O=C(Nc1ccc(N2CCCC2)c(Cl)c1)c1ccco1	none
Nc1ncnc2nc(SCc3ccccc3)[nH]c12	none
Cc1ccc(C(=O)C2CCN(CC(=O)NC3CCCCC3)CC2)cc1	M1 antag -4.6 | M1 antag confirm 545 | mGluR4 antag inactive
CCCN(CCC)CCCNC(=O)c1cc2cc3ccc(OC)cc3nc2o1	M1 antag -6.97 | M1 antag confirm 437 | mGluR4 antag inactive
Cn1c(=O)c2c(nc(OCC3COC(C)(C)O3)n2Cc2ccccc2F)n(C)c1=O (stereo not given)	none
Clc1ccc2c(N3CCCC3)ccnc2c1	M1 antag -3 | M1 antag confirm inactive | mGluR4 antag inactive
Cc1cc(=O)n(C)c(=O)n1CCCCCN1CCCC1	M1 antag -1.6 | M1 antag confirm inactive | mGluR4 antag inactive
Cc1c(N=Cc2ccco2)c(=O)n(-c2ccccc2)n1C	none (no result: M1 agonist, M1 antag)
CNc1nc(N)c(C(=O)C(C)(C)C)s1	M1 antag -1.8 (no result: S1P1 ag-PAM) | M1 antag confirm inactive | mGluR4 antag inactive
COc1ccc2[nH]c3c(c2c1)CN(C)CC3	M1 antag -1.9 | M1 antag confirm inactive | mGluR4 antag inactive
COc1cc(C2N(c3ccc(F)cc3)C(=O)C3CCCN32)cc(OC)c1OC (stereo not given)	M1 antag -4.4 | M1 antag confirm inactive | mGluR4 antag inactive
CC(OCC(O)CN(C)CCOc1ccccc1)c1ccc(Cl)cc1 (stereo not given)	M1 antag -2 | M1 antag confirm 511 | mGluR4 antag inactive
CCn1c(Cn2nnc(-c3ccccc3)n2)nnc1SCC(=O)Nc1cccc(C(C)=O)c1	none
CC1Cc2ccccc2N1CC(=O)NC(=O)NCc1ccco1 (stereo not given)	M1 antag -4.1 | M1 antag confirm inactive | mGluR4 antag inactive
CCN(CC)CCNC(=O)c1sc2nc(-c3ccccc3)cn2c1C	M1 antag -0.79 | M1 antag confirm 345 | mGluR4 antag inactive
COc1ccc(C2/C(=C(\O)c3cc(C)ccc3C)C(=O)C(=O)N2CCN(C)C)cc1OC (stereo not given)	none (no result: M1 agonist, S1P3 ag, S1P1 ag-PAM, M1 antag)

High-throughput results deposited in PubChem by several laboratories.
